{"source": "ChEMBL document CHEMBL1144710", "about": "“epigenetic multiple ligands: mixed histone/protein methyltransferase, acetyltransferase, and class III deacetylase (sirtuin) inhibitors” (J Med Chem, 2008)", "key": {"U-937 [1]": {"system": "U-937", "assay": "Cell cycle arrest in human U937 cells assessed as accumulation at S phase at 25 uM after 30 hrs", "format": "functional, cell-based", "outline": "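U937 cells in RPMI with 10% fetal calf serum, HEPES and glutamine, kept at 200000 cells/mL; treated at 25 µM for 30 h, then the distribution across cell cycle phases was analysed.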"}, "U-937 [2]": {"system": "U-937", "assay": "Induction of apoptosis in human U937 cells at 25 uM after 30 hrs", "format": "functional", "outline": "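Apoptosis read as caspase 3 activation by FACS, in U937 cells (RPMI, 10% fetal calf serum, 200000 cells/mL) exposed to 25 µM for 30 h.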"}, "U-937 [3]": {"system": "U-937", "assay": "Induction of granulocytic differentiation in human U937 cells assessed as CD11c expression at 5 uM after 30 hrs", "format": "functional", "outline": "(§1)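 U937 cells treated for 30 h, then stained with PE-conjugated CD11c (PE mouse IgG1 as control) for 30 min at 4 °C in the dark and resuspended in PBS with PI (0.25 µg/mL). Read-out is percent CD11c-positive/PI-negative cells, with dead PI-positive cells excluded. Coloured compounds limited the top dose to 5 µM or lower.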"}, "U-937 [4]": {"system": "U-937", "assay": "Induction of granulocytic differentiation in human U937 cells assessed as CD11c expression at 0.5 uM after 30 hrs", "format": "functional", "outline": "as §1"}, "RmtA": {"target": "RmtA (Emericella nidulans, UniProt Q5VLE3)", "sequence (Q5VLE3 whole entry, the tested form may be a part)": "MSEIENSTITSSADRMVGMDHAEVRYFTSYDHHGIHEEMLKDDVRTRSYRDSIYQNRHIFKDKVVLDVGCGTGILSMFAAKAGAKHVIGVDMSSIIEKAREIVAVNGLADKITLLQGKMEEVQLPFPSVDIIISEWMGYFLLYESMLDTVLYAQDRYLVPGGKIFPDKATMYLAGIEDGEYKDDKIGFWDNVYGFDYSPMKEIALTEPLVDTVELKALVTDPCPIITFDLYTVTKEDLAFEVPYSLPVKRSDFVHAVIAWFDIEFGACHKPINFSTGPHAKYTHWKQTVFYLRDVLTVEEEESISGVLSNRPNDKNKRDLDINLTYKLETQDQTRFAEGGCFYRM", "assay": "Inhibition of Aspergillus nidulans RmtA", "outline": "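Enzyme was GST-RmtA fusion expressed in E. coli BL21 and glutathione-affinity purified (500 ng), preincubated with compound for 15 min at room temperature. Then 20 µg chicken erythrocyte core histones and 0.55 µCi [3H]AdoMet were added, 30 min at 30 °C. Stopped with 25% TCA, filtered, counted by liquid scintillation.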"}, "[5]": {"target": "Protein arginine N-methyltransferase 1 (Homo sapiens) (UniProt Q99873)", "sequence (Q99873 whole entry, looked up)": "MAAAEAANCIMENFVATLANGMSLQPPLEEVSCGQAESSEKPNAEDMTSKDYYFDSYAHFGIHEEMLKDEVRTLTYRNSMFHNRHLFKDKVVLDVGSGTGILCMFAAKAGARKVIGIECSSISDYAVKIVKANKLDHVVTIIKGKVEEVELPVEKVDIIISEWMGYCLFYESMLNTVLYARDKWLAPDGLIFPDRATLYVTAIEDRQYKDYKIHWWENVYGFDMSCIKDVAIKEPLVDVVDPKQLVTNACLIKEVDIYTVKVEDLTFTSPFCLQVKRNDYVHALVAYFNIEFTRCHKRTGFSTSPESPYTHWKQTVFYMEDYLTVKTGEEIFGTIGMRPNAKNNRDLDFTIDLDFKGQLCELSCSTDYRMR", "assay": "Inhibition of human recombinant PRMT1 assessed as histone H4 methylation at 50 uM"}, "[6]": {"target": "T1, Histone-arginine methyltransferase CARM1 (Homo sapiens) (UniProt Q86X55)", "T1 sequence (whole entry)": "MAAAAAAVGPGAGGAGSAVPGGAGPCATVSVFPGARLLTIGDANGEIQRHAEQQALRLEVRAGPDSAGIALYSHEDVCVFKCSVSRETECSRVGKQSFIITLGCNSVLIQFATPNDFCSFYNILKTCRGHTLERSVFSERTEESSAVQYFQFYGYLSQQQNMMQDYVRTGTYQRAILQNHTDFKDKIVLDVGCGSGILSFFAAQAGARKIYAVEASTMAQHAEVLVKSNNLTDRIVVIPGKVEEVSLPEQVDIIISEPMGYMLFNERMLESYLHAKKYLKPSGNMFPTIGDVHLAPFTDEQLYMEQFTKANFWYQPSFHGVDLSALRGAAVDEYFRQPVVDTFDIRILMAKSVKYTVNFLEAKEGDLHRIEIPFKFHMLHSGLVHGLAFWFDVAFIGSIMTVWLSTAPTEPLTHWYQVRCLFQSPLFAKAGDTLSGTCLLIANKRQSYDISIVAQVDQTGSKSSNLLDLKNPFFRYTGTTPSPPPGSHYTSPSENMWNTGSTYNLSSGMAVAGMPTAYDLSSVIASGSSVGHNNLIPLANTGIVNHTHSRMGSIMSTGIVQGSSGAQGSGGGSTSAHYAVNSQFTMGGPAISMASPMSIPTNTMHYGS", "assay": "Inhibition of human recombinant CARM1 assessed as poly(A) binding protein 1 methylation at 100 uM", "outline": "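Recombinant enzymes (0.2 µg) with substrate (0.5 µg: Npl3p for PRMT1, PABP1 for CARM1, histone H3 for SET7), 0.5 µM [3H]AdoMet and 100 µM compound in PBS pH 7.4 with 3.3% v/v DMSO, 90 min at 30 °C. Products separated by 10% SDS-PAGE, transferred to PVDF, detected by fluorography on film overnight.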"}, "U-937 [7]": {"system": "U-937", "assay": "Inhibition of histone H4R3 methylation in human U937 cells at 50 uM after 24 hrs", "format": "functional, cell-based", "outline": "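U937 cells treated at 50 µM for 24 h. Histones extracted with Triton buffer, then 0.2 M HCl overnight at 4 °C. 3–10 µg run on 15% SDS-PAGE and immunoblotted with anti-monomethyl-H3K4, monomethyl-H4R3 or dimethyl-H3R17 (1:500, overnight 4 °C), ECL detection. Loading controls: total H4 (H3K4), Ponceau Red (Arg marks).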"}, "U-937 [8]": {"system": "U-937", "assay": "Inhibition of human p300/CBP in U937 cells at 50 uM assessed as histone H3 acetylation", "format": "cell-based", "outline": "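Source was U937 nuclear extract (10 µg per assay) as p300/CBP HAT, with histone H3 substrate and compound at 50 µM or DMSO control for 90 min. Acetyl-H3 detected by indirect ELISA, quantified against acetylated H3 peptide standard curves, […].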"}, "[9]": {"target": "T2, NAD-dependent protein deacetylase sirtuin-1 (Homo sapiens) (UniProt Q96EB6)", "T2 sequence (whole entry)": "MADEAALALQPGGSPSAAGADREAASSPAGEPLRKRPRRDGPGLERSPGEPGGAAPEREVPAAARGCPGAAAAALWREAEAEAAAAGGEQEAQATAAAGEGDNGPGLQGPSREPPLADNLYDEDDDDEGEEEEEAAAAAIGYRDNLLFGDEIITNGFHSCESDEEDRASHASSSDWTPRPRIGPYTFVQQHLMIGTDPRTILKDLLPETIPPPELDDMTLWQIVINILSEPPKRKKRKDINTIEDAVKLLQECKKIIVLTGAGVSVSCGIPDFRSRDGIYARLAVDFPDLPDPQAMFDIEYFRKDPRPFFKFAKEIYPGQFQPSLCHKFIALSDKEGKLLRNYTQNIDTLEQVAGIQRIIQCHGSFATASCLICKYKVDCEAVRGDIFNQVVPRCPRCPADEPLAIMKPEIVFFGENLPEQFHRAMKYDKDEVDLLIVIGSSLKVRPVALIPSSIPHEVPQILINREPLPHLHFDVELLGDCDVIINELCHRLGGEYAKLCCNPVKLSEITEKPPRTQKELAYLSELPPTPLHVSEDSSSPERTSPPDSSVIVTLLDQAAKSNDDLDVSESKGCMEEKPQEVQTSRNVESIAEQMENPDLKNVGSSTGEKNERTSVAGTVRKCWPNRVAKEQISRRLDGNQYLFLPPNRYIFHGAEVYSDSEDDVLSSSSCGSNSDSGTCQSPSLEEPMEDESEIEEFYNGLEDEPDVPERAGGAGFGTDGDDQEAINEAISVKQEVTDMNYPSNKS", "assay": "Inhibition of human SIRT1 at 25 uM", "outline": "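Fluorescent two-stage assay. SIRT1 (1 U/well) or SIRT2 (5 U/well) with Fluor de Lys-SIRT1/2 substrate, NAD+ and compound at 25 µM, 37 °C for 2 h. Developer II containing nicotinamide then stopped the reaction and generated signal, read at ex 360/em 460 nm.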"}}, "note": "Active and inactive are the calls of the source. Unless noted, no cut-off for these calls is given here."}
{"smiles": "O=C1/C(=C/c2cc(Br)c(O)c(Br)c2)COC/C1=C\\c1cc(Br)c(O)c(Br)c1", "values": [{"measurement": "Activity", "setting": "U-937 [1]", "value": "Active"}, {"measurement": "Activity", "setting": "U-937 [2]", "value": 27.9, "unit": "%"}, {"measurement": "Activity", "setting": "U-937 [3]", "value": 96.1, "unit": "%"}, {"measurement": "Activity", "setting": "U-937 [4]", "value": 59, "unit": "%"}, {"measurement": "IC50", "setting": "RmtA", "value": 29, "unit": "µM"}, {"measurement": "inhibition", "setting": "[5]", "value": 91, "unit": "%"}, {"measurement": "Activity", "setting": "[6]", "value": "Active"}, {"measurement": "Activity", "setting": "U-937 [7]", "value": "Active"}, {"measurement": "inhibition", "setting": "U-937 [8]", "value": 61, "unit": "%"}, {"measurement": "inhibition", "setting": "[9]", "value": 62, "unit": "%"}]}
